Tests used:
[1] = test system: HeLa; assay: Cytotoxicity against human HeLa cells after 4 days by ELISA reader assay; type: functional, cell-based; settings: 96 h
Method in brief: (§1)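 Cells grown per supplier, seeded at 2–4 × 10⁴ per well, left overnight in medium with 10% FBS at 37 °C under 5% CO₂, then exposed to compounds. WST (cell counting kit-8) reagent added for a further 4 h, absorbance read at 450 nm. IC50 from four-parameter logistic fit; mean ± S.D. of three experiments, each in triplicate.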

[2] = molecular target: T1, DNA topoisomerase 1 (Homo sapiens) (UniProt P11387); assay: Inhibition of human recombinant DNA topoisomerase 1-mediated relaxation of supercoiled pBR322 DNA at 20 uM after 30 mins by agarose gel electrophoresis
T1 sequence (whole entry): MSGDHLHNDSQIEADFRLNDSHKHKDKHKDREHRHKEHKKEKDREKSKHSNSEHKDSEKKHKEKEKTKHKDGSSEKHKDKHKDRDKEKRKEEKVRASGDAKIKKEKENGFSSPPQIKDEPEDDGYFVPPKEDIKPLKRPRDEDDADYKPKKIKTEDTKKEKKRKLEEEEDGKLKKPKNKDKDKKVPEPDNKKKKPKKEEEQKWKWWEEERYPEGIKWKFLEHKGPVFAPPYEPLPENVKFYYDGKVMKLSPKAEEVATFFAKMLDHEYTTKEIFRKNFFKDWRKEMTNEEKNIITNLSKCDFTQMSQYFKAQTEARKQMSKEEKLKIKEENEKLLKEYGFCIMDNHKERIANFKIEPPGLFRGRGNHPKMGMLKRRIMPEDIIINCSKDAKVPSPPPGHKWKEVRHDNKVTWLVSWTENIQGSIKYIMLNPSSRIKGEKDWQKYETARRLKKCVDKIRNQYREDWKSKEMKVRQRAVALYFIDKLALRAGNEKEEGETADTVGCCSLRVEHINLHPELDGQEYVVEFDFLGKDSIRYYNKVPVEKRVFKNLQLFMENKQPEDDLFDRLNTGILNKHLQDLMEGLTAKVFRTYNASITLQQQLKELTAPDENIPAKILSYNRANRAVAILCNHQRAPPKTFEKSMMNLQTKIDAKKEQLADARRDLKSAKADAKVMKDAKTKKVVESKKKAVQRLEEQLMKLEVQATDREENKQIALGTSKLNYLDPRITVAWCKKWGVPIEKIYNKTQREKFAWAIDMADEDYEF
Method in brief: (§2)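 Recombinant human topo I (0.4 units) with 100 ng supercoiled pBR322, 30 min at 37 °C in 10 mM Tris–HCl pH 7.9, 150 mM NaCl, 0.1% BSA, 1 mM spermidine, 5% glycerol. Compounds from 20 mM DMSO stock. Products run on 1% agarose in TAE, 15 V for 7 h, ethidium-stained, bands quantified under UV.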

[3] = test system: DU-145; assay: Cytotoxicity against human DU145 cells after 4 days by ELISA reader assay; type: functional, cell-based; settings: DU-145, 96 h; method in brief: as §1
[4] = test system: HCT-15; assay: Cytotoxicity against human HCT15 cells after 4 days by ELISA reader assay; type: functional, cell-based; settings: HCT-15, 96 h; method in brief: as §1
[5] = molecular target: DNA topoisomerase 2-alpha (Homo sapiens) (UniProt P11388); assay: Inhibition of human DNA topoisomerase 2alpha-mediated relaxation of supercoiled pBR322 DNA at 100 uM after 30 mins by agarose gel electrophoresis
Chain of DNA topoisomerase 2-alpha (Homo sapiens) (P11388 whole entry): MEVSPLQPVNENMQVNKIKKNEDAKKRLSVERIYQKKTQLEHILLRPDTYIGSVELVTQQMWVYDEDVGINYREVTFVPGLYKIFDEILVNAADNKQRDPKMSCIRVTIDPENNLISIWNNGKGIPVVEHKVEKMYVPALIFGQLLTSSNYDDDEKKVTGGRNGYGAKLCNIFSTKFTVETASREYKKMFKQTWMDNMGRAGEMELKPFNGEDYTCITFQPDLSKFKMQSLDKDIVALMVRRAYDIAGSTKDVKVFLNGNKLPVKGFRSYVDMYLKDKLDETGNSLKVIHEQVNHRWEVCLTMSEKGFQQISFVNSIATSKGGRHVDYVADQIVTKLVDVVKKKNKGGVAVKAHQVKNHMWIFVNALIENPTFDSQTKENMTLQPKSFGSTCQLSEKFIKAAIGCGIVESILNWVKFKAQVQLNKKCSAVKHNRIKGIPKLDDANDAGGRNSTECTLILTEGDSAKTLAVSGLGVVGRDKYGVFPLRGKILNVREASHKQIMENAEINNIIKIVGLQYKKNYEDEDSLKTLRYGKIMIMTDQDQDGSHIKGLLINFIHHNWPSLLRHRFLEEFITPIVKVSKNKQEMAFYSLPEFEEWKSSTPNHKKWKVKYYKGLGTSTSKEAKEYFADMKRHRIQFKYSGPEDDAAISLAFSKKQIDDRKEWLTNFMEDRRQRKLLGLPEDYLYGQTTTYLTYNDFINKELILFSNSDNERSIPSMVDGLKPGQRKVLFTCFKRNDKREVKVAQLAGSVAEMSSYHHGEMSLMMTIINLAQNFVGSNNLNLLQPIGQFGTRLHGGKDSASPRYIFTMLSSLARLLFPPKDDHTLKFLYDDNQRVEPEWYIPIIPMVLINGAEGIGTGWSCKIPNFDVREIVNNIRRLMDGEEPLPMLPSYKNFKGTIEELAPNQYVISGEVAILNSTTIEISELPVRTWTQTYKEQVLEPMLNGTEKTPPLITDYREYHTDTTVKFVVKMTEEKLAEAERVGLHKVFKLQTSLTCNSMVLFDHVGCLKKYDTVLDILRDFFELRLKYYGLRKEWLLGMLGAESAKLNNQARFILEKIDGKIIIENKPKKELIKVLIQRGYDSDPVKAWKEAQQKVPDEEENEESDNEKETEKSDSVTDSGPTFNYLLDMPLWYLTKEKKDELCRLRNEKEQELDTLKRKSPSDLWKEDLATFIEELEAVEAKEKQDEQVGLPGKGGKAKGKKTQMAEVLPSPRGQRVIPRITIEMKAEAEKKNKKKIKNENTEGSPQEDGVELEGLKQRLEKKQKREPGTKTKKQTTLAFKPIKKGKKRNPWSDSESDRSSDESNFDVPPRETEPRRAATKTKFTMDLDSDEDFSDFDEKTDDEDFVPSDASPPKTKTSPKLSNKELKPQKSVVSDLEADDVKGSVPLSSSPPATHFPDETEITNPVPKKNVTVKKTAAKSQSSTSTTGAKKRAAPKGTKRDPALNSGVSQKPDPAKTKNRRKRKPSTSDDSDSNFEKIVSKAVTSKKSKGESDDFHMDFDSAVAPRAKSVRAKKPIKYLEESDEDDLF
Method in brief: (§3)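 Human topo IIα (1 unit) with 200 ng supercoiled pBR322, 30 min at 30 °C in 10 mM Tris–HCl pH 7.9, 50 mM NaCl, 50 mM KCl, 5 mM MgCl2, 1 mM EDTA, 1 mM ATP plus BSA. Products run on 1% agarose in TAE at 25 V for 4 h, ethidium-stained, supercoiled DNA quantified under UV.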

[6] = test system: MCF7; assay: Cytotoxicity against human MCF7 cells after 4 days by ELISA reader assay; type: functional, cell-based; settings: MCF7, 96 h; method in brief: as §1
[7] = molecular target: T1, DNA topoisomerase 1 (Homo sapiens); assay: Inhibition of human recombinant DNA topoisomerase 1-mediated relaxation of supercoiled pBR322 DNA at 100 uM after 30 mins by agarose gel electrophoresis; method in brief: as §2
[8] = molecular target: DNA topoisomerase 2-alpha (Homo sapiens) (UniProt P11388); assay: Inhibition of human DNA topoisomerase 2alpha-mediated relaxation of supercoiled pBR322 DNA at 20 uM after 30 mins by agarose gel electrophoresis; method in brief: as §3
[9] = test system: K562; assay: Cytotoxicity against human K562 cells after 4 days by ELISA reader assay; type: functional, cell-based; settings: K562, 96 h; method in brief: as §1

- inhibition [2]: 42.9%
- inhibition [5]: 53.3%
- inhibition [7]: 53.1%
- inhibition [8]: 48.4%
SMILES: Clc1ccc(-c2cc(-c3ccco3)cc(-c3ccc(Cl)s3)n2)cc1
- IC50 [1]: 17 µM
- IC50 [3]: 14.8 µM
- IC50 [4]: 1.08 µM
- IC50 [6]: 1.52 µM
- IC50 [9]: 10.5 µM
